Tests used:
murine BMSMCs = test: qPCR of osteoclast markers in murine BMSMC-derived osteoclasts; format: cell-based, mouse
How it was run: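 Murine osteoclasts were cultured in mCSF (50 ng/ml) with RANKL (1 or 100 ng/ml) and, where indicated, LTB4 (50 nM) or TNFα (2 ng/ml) and test compound (100 nM), for up to 14 days. Cells were pelleted and RNA was extracted. Then 250 ng RNA was DNase-treated (ezDNase) and reverse-transcribed with Superscript IV for qPCR.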

TRPC5 = target: T1, TRPC5 (Homo sapiens, UniProt Q9UL62); test: Carbachol-induced Sr2+ entry in TRPC5-overexpressing HEK293 cells; format: cell-based; conditions: read-out: IC50 of Cch-induced Sr2+ entry; Cch 100 nM, Sr2+ 3 mM
T1 sequence (Q9UL62 1-973): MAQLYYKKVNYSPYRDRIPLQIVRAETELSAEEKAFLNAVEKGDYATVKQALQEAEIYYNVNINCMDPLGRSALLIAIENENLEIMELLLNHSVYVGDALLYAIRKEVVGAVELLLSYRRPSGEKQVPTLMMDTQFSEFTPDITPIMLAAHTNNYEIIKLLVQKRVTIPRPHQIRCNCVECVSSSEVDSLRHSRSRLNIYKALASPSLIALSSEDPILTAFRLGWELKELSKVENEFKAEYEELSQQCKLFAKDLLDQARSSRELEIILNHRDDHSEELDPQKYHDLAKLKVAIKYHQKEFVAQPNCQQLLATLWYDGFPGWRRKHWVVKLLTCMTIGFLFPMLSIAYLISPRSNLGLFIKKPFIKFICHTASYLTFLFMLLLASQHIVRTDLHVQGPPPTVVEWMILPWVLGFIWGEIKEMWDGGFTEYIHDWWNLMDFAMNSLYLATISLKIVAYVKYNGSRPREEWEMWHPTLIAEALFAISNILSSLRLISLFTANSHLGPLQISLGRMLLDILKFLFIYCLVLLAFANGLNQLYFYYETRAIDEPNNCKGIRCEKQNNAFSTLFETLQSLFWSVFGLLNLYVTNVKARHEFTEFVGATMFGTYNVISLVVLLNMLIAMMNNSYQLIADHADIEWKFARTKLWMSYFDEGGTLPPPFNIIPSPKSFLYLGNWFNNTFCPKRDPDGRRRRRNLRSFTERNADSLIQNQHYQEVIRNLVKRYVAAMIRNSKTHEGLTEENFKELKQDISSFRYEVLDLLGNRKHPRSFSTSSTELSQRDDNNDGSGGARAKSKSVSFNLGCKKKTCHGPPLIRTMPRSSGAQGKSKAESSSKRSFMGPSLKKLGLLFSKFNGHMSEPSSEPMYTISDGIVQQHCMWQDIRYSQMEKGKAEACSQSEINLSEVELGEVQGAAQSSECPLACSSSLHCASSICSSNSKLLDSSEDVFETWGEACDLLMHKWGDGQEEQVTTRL
How it was run: (§1)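 HEK293 cells were electroporated with GFP-tagged TRPC4, TRPC5 or TRPC7, plated after 24 h and cultured 48 h under selection; only high-GFP cells were analysed. Coverslip cells were loaded with Fura2 (2 µM) and treated with carbachol (100 nM) plus test compound (0 to 100 µM). Entry was measured after adding Sr²⁺ (3 mM), read as the 340/380 ratio; n = 3 to 5.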

TRPC7 = target: T2, TRPC7 (Homo sapiens, UniProt Q9HCX4); test: Carbachol-induced Sr2+ entry in TRPC7-overexpressing HEK293 cells; format: cell-based; conditions: read-out: IC50 of Cch-induced Sr2+ entry; Cch 100 nM, Sr2+ 3 mM
T2 sequence (Q9HCX4 1-862): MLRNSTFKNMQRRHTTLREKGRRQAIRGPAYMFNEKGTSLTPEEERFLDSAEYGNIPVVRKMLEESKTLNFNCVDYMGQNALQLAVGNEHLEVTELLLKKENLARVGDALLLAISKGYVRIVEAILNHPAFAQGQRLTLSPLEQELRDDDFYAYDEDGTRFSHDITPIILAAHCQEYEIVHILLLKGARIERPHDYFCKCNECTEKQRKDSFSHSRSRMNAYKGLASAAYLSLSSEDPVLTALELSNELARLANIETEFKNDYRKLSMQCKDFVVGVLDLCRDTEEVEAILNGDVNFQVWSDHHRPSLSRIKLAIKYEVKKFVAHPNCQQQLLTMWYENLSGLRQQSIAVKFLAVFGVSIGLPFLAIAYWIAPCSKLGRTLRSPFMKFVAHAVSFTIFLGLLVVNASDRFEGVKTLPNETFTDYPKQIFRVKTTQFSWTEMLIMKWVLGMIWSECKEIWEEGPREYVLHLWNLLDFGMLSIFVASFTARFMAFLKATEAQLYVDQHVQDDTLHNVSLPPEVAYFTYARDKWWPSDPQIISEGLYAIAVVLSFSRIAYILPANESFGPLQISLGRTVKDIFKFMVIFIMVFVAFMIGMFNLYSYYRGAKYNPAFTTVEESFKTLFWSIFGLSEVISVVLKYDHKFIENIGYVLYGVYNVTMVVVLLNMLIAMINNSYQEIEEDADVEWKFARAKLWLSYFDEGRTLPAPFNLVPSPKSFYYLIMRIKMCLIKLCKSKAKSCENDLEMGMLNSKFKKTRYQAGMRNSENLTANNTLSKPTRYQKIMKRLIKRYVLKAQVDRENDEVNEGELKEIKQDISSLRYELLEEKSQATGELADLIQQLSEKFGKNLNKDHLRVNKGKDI
How it was run: as §1

IC50 (TRPC5): 11.5 nM
IC50 (TRPC7): 22.8 nM
Compound: CCC(=O)N(C)c1ccc(Cl)c(Cl)c1 [ELP-004]
changes in LTB4-induced expression of other osteoclast markers (murine BMSMCs; LTB4/RANKL, ELP-004 100 nM): no significant changes
effect on LTB4-induced increase in DC-STAMP expression (murine BMSMCs; LTB4/RANKL, ELP-004 100 nM): no effect
effect on LTB4-induced increase in OC-STAMP expression (murine BMSMCs; LTB4/RANKL, ELP-004 100 nM): no effect
changes in OC-STAMP mRNA expression (murine BMSMCs; RANKL (100 ng/ml), ELP-004 100 nM): no significant changes
effect on DC-STAMP mRNA expression (murine BMSMCs; RANKL (100 ng/ml), day 14, ELP-004 100 nM): Significant inhibition
effect on MMP9 expression (murine BMSMCs; RANKL, day 14, ELP-004 100 nM): inhibited
effect on DC-STAMP expression (murine BMSMCs; TNFα/RANKL, ELP-004 100 nM): abrogated
effect on MMP9 expression (murine BMSMCs; TNFα/RANKL, ELP-004 100 nM): suppressed
effect on OC-STAMP expression (murine BMSMCs; TNFα/RANKL, ELP-004 100 nM): abrogated
effect on other osteoclast markers (murine BMSMCs; TNFα/RANKL, ELP-004 100 nM): no other osteoclast markers
